Assay results from the RNAGym collection of RNA variant scans (doi:10.1002/anie.201605470).

B1: Osa-1-4 twister ribozyme (parent)
chain: CCGCCUAACACUGCCAAUGCCGGUCCCAAGCCCGGAUAAAAGUGGAGGGGGCGG

Variants of: B1
Test: self-cleavage, relative activity (ratio to wild type); higher = more cleavage; co-transcriptional
Method in brief: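 For each read, cleavage status was taken from whether upstream sequence was present. The reads came from an Oryza sativa twister ribozyme of 54 nucleotides, whose DNA template was synthesised with 97 % wild-type base and 1 % of each other base at the 48 positions downstream of the cleavage site. The template was transcribed in vitro at 37 °C for 2 h with co-transcriptional self-cleavage, and the RNA was reverse-transcribed using a template-switching oligonucleotide, PCR-amplified and deep-sequenced. Relative activity is the fraction cleaved normalised to wild type.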

Variant | self-cleavage
C25G C52A | 0.08
C25G G22C | 0.03
C25G G22A | 0.09
C25G G22U | 0.06
C25G C9A | 0.02
C25G C9G | 0.07
C25G C9U | 0.03
C25G U12A | 0.06
C25G U12C | 0.05
C25G U12G | 0.04
C25U G48U | 0.04
C25U G48C | 0.06
C25U G48A | 0.07
C26A G53A | 0.06
C26A G53U | 0.04
C26A G53C | 0.02
C25G G19A | 0.06
C25G G19U | 0.04
C25G G19C | 0.03
C25U G19U | 0.08
C25U G19C | 0.04
C25U G19A | 0.14
C25U G22U | 0.47
C25U G22C | 0.07

Variant | self-cleavage
C25U G22A | 0.74
C25U C52A | 0.66
C25U C52U | 0.9
C25U C52G | 0.8
C25U G45U | 0.05
C25U G45A | 0.06
C25U G45C | 0.05
C25G G44U | 0.05
C25G G44A | 0.06
C25G G44C | 0.06
C25U C27G | 0.06
C25U C27U | 0.17
C25U C27A | 0.06
C26G C52G | 0.16
C26G C52A | 0.12
C26G C52U | 0.11
C26A G45C | 0.02
C26A G45A | 0.02
C26A G45U | 0.02
C25A U18C | 0.15
C25A U18G | 0.35
C25A U18A | 0.1
C26A G47A | 0.03
C26A G47C | 0.02

Variant | self-cleavage
C26A G47U | 0.03
C26A U18A | 0.05
C26A U18G | 0.12
C26A U18C | 0.06
C25G G47C | 0.02
C25G G47U | 0.03
C25G G47A | 0.05
C26A C31G | 0.03
C26A C31U | 0.06
C26A C31A | 0.02
C26G C31A | 0.02
C26G C31U | 0.06
C26G C31G | 0.05
C25U G54C | 0.31
C25U G54U | 0.56
C25U G54A | 0.34
C25U U18A | 0.75
C25U U18C | 0.84
C25U U18G | 0.89
C25G C31G | 0.23
C25G C31U | 0.05
C25G C31A | 0.02
C26A C33A | 0.05
C26A C33U | 0.04

Variant | self-cleavage
C26A C33G | 0.02
C25U C32G | 0.1
C25U C32U | 0.08
C25U C32A | 0.06
C26A U43G | 0.04
C26A U43C | 0.04
C26A U43A | 0.05
C26A U24C | 0.02
C26A U24A | 0.03
C26A U24G | 0.01
C26A U12C | 0.03
C26A U12A | 0.04
C26A U12G | 0.04
C25G U43G | 0.04
C25G U43C | 0.06
C25G U43A | 0.08
C25U U24A | 0.06
C25U U24G | 0.04
C25U U24C | 0.08
C26A G50A | 0.07
C26A G50C | 0.05
C26A G50U | 0.05
C25G G48U | 0.02
C25G G48A | 0.04

Variant | self-cleavage
C25G G48C | 0.03
C25G G35C | 0.05
C25G G35U | 0.07
C25G G35A | 0.12
C25U G47C | 0.06
C25U G47U | 0.07
C25U G47A | 0.09
C25U G35A | 0.87
C25U G35C | 0.09
C25U G35U | 0.72
C25G G13C | 0.01
C25G G13A | 0.03
C25G G13U | 0.01
C25U U37A | 0.74
C25U U37G | 0.96
C25U U37C | 0.95
C25G U18A | 0.08
C25G U18G | 0.18
C25G U18C | 0.13
C26A G35U | 0.04
C26A G35A | 0.06
C26A G35C | 0.04
C25G C27A | 0.02
C25G C27U | 0.07

Variant | self-cleavage
C25G C27G | 0.07
C26G G48A | 0.06
C25G G49C | 0.7
C25G G49A | 0.07
C25G G49U | 0.61
C25A U24C | 0.04
C25A U24A | 0.04
C25A U24G | 0.04
C25G G42C | 0.06
C25G G42U | 0.02
C25G G42A | 0.09
C25G U37G | 0.13
C25G U37A | 0.12
C25G U37C | 0.12
C25G G53A | 0.08
C25G G53C | 0.02
C25G G53U | 0.06
C25U G49A | 0.77
C25U G49C | 0.06
C25U G49U | 0.71
C25U G44A | 0.32
C25U G44U | 0.56
C25U G44C | 0.84
C25U G30C | 0.03

Variant | self-cleavage
C25U G30A | 0.03
C25U G30U | 0.05
C25A U43A | 0.06
C25A U43G | 0.06
C25A U43C | 0.06
C26G G44A | 0.09
C26G G44U | 0.08
C26G G44C | 0.09
C25U C31U | 0.13
C25U C31A | 0.04
C25U C31G | 0.31
C26A C27A | 0.05
C26A C27U | 0.03
C26A C27G | 0.03
C26G G42C | 0.05
C26G G42U | 0.02
C26G G42A | 0.08
C26A G54U | 0.12
C26A G54A | 0.06
C26A G54C | 0.05
C26G G13C | 0.01
C26G G13U | 0.01
C26G G13A | 0.03
